Columns and labels:
[1] = tested on: Staphylococcus epidermidis; test: Antibacterial activity against Staphylococcus epidermidis; type: functional, organism-based
Outline: (§1)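 Twofold serial broth dilution in nutrient broth across eight tubes, with broth alone as control. Each tube received 10 µl of diluted log-phase culture at a titre of 10^4 cfu/ml. Incubation at 37 °C, with growth read by turbidity. EC50 values are means of three experiments run in triplicate.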

Staphylococcus aureus = test: Antibacterial activity against Staphylococcus aureus; type: functional, organism-based; outline: as §1

SMILES | EC50 [1] [nM] | EC50 (Staphylococcus aureus) [nM]
Cc1cc(O)c(C=O)c(O)c1 | 1640 | 1640
COC(=O)c1cc(O)cc(OC)c1C=O | 2380 | 4760
CC(=O)c1cc(O)c(O)c(O)c1 | 1480 | 2960
O=C(O)c1cc(O)cc(O)c1CO | 670 | 670
O=C(O)/C=C/c1ccc(O)c(O)c1 [CAFFEIC ACID] | 2780 | 2780

Continued by falling EC50 [1], values first:

EC50 [1] [nM] | EC50 (Staphylococcus aureus) [nM] | SMILES
4030 | 4030 | Cc1cc(O)cc(O)c1 [ORCINOL]
2550 | > 5000 | COc1cc(O)cc(C(=O)O)c1C=O
1370 | > 5000 | O=Cc1c(O)cc(O)cc1C(=O)O
1040 | 2080 | O=C(O)CCCC(=O)c1ccc(O)c(O)c1O
990 | 490 | Oc1cccc(O)c1O [PYROGALLOL]
630 | 1260 | O=C(O)/C=C/c1cc(O)c(O)c(O)c1
120 | 120 | COC(=O)CC/C=C/c1c(O)cc(C(=O)O)cc1O [OENOSTACIN]

Source: ChEMBL document CHEMBL1144494, “Synthesis of diverse analogues of Oenostacin and their antibacterial activities” (Bioorg Med Chem, 2007)
